Data set [1] is described as follows: Antiproliferative activity against human NCI-H290 cells after 48 hrs by XTT assay. In kind it is functional, cell-based. The following applies: NCI-H290, 48 h. In outline: (§1)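 Human H290, MDA-MB-231 and U87-MG and murine LLC tumour cell lines treated 48 h, with or without β-glucuronidase in the culture medium. IC50 derived from cell viability assays; highest tested dose 2 μM.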

The next data set concerns MDA-MB-231. Put plainly: Antiproliferative activity against human MDA-MB-231 cells after 48 hrs by XTT assay. The data set is classed as functional, cell-based. The conditions noted are these: MDA-MB-231, 48 h. In outline: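 Human MDA-MB-231 tumour cells were exposed to drug for 48 h, with or without β-glucuronidase added to the culture medium. Viability read-out gave IC50 in nM. Highest prodrug concentration tested was 2 μM.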
(Tetrazolium dyes change colour on reduction, which living cells bring about.)

The nature of data set [2]: Antiproliferative activity against human U87MG cells after 48 hrs by XTT assay. The data set is classed as functional, cell-based, U-87MG ATCC. The conditions noted are these: U-87 MG. The procedure, abridged:
as §1

Data set [3] concerns Lewis lung carcinoma cell line. Put plainly: Antiproliferative activity against mouse LLC cells after 48 hrs by XTT assay. The data set is classed as functional, cell-based. The procedure, abridged: as §1
In data set [4] the test system is Mus musculus. Put plainly: Toxicity in C57BL/6 mouse xenografted with mouse LLC cells assessed as change in body weight at 13.7 umol/kg, iv administered on day 4 and day 11 after tumor transplantation measured on day 17. The data set is classed as organism-based. The conditions noted are these: in vivo. The procedure, abridged: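 Subcutaneous murine LLC-bearing mice given two iv doses on days 4 and 11 after transplantation: 2 × 13.7 μmol/kg doxorubicin or 2 × 43.6 μmol/kg prodrug. Body weight change (%) and mortality recorded, 8 mice per group.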

Data set [5] concerns Lewis lung carcinoma cell line. The experiment in a line: Antitumor activity against mouse LLC cells xenografted in C57BL/6 mouse assessed as decrease in tumor volume at 13.7 umol/kg, iv administered on day 4 and day 11 after tumor transplantation measured on day 17. The data set is classed as functional. The procedure, abridged:
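Murine LLC tumours grown subcutaneously in mice. Two iv injections on days 4 and 11 after transplantation: doxorubicin 2 × 13.7 μmol/kg, glucuronide prodrugs 2 × 43.6 μmol/kg. T/C = mean relative tumour volume of treated group / mean relative tumour volume of control group. Minimal T/C reported with the day it was reached; 8 mice per group.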

The subject of data set [6] is Mus musculus. Put plainly: Nephrotoxicity in C57BL/6 mouse xenografted with mouse LLC cells at 13.7 umol/kg, iv administered on day 4 and day 11 after tumor transplantation measured on day 17 by hematoxylin eosin staining method. The data set is classed as toxicity, organism-based. The following applies: in vivo. The procedure, abridged: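 Kidneys from LLC-bearing mice dosed iv on days 4 and 11 were sectioned and stained with hematoxylin eosin. Renal tissue examined microscopically alongside untreated controls.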

One may read the IC50 as the concentration at which inhibition is half-maximal. The term T/C denotes the ratio of treated to control. Regarding `COc1cccc2c1C(=O)c1c(O)c3c(c(O)c1C2=O)C[C@@](O)(C(=O)CO)C[C@@H]3O[C@H]1C[C@H](N)[C@H](O)[C@H](C)O1` [DOXORUBICIN], the IC50 in data set [1] came out at 320 nM; in the data set on MDA-MB-231, 340 nM; in data set [2] it was 790 nM; in data set [3], 207 nM. Moreover, the Activity was -21% in the data set on Mus musculus [4] and “Toxic” with Mus musculus [6]. The T/C in data set [5] is listed as 31%.

Source of the values: ChEMBL document CHEMBL2057162, “Synthesis and antitumor efficacy of a β-glucuronidase-responsive albumin-binding prodrug of doxorubicin” (J Med Chem, 2012).
